Data from article PMC4955407 (Journal of medicinal chemistry, 2015).

Tests used:
[1] = biological target: c-Myc–Max(S)/DNA complex (Homo sapiens, UniProt P01106); assay: EMSA, disruption of c-Myc–Max; assay type: biochemical; conditions: 100 µM compound, n = 1
How it was run: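 His6-tagged proteins were expressed in E. coli BL21DE3(pLysS) with IPTG induction and purified on Ni-NTA under 8 M urea. The tag was removed with TEV protease, giving >95% purity. Each protein at 30 nM was mixed with 30 nM HEX-labelled double-stranded oligonucleotide carrying a c-Myc binding site. Complexes were resolved by gel shift.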

[2] = test system: H460 large cell lung cancer cells; assay: Neutral lipid quantification, BODIPY-459/503; assay type: cell-based; conditions: H460, 48 h
How it was run: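 Sub-confluent H460 cells were treated with test compound for 48 h, then washed, trypsinised and resuspended in PBS. […] was added in PBS at 50 µg/ml, and cells were stained for 30 min at ambient temperature. After three PBS washes, cells were analysed by flow cytometry. Mean fluorescence was expressed as a ratio to untreated controls stained in parallel, from biological triplicates.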

[3] = test system: NF-κB reporter in HeLa cells; assay: Luciferase reporter, NF-κB binding sites; assay type: cell-based; conditions: 6 h
[4] = test system: c-Myc-dependent reporter (wt-Myc) in HeLa cells; assay: Luciferase reporter, c-Myc binding sites; assay type: cell-based; conditions: 6 h
[5] = biological target: c-Myc–Max(S) heterodimer (Homo sapiens, UniProt P01106); assay: SPR, c-Myc–Max; assay type: binding
[6] = test system: HL60 promyelocytic leukemia cells; assay: Cell cycle analysis, propidium iodide; assay type: cell-based, human; conditions: HL60, 24 h
[7] = biological target: c-Myc–Max heterodimers in HL60 cells (Homo sapiens, UniProt P01106); assay: c-Myc–Max co-immunoprecipitation; assay type: cell-based; conditions: HL60, 6 h
c-Myc–Max heterodimers in HL60 cells, sequence (P01106 whole entry, one chain of several): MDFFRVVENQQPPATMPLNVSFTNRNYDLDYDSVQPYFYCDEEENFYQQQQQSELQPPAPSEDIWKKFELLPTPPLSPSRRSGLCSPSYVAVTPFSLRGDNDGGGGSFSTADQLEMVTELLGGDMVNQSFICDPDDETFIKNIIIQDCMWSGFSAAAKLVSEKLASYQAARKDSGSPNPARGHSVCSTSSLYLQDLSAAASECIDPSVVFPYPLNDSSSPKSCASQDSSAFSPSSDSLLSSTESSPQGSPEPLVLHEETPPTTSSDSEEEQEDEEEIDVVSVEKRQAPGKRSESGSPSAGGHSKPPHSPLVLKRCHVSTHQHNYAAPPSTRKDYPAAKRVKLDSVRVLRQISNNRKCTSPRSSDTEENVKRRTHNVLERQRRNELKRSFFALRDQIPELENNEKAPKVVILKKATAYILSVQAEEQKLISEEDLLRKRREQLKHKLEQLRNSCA
How it was run: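 About 5 × 10^6 HL60 cells were exposed to test compound or DMSO vehicle for 6 h. Cells were pelleted at 500 × g, washed in ice-cold PBS and lysed in IP buffer, keeping an input aliquot. Max was immunoprecipitated, and precipitates were washed three times. They were run on 10% SDS-PAGE and immunoblotted with anti-Myc monoclonal 9E10 (1:1000).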

[8] = Solubility; assay type: physicochemical
[9] = test system: U266; conditions: read-out: Growth inhibition IC50, U266; U266 myeloma, expresses L-Myc; cited from earlier work
[10] = metabolism of the nitro group; cited from earlier work
[11] = biological target: c-Myc bHLH-ZIP domain;Max(S) (Homo sapiens;Homo sapiens, UniProt P01106-1;P61244-2 353-437;1-151, |); assay: SPR
[12] = biological target: Max(L) (Homo sapiens, UniProt P61244 1-160); assay: SPR

CC(C)COc1cc(C(=O)O)ccc1NC(=O)c1ccc([N+](=O)[O-])c(OCC(C)C)c1 [4aa, 3-Isobutoxy-4-(3-isobutoxy-4-nitrobenzamido)benzoic acid]
EMSA screening, disruption of c-Myc–Max(S)/DNA binding [1]: potent activity

CC(C)COc1cc(C(=O)O)ccc1NC(=O)c1ccc([N+](=O)[O-])c(OCc2ccccc2)c1 [4ca, 3-Isobutoxy-4-(3-benzyloxy-4-nitrobenzamido)benzoic acid]
EMSA screening, disruption of c-Myc–Max(S)/DNA binding [1]: complete disruption

CC(C)COc1cc(C(=O)O)ccc1NC(=O)c1ccc([N+](=O)[O-])c(OCc2cccc3ccccc23)c1 [4da, 3-Isobutoxy-4-(3-(naphthalen-1-ylmethoxy)-4-nitrobenzamido)benzoic acid]
Neutral lipid accumulation [2]: increase in neutral lipid stores
Luciferase activity, NF-kB vector [3]: no inhibition of luciferase was observed
Luciferase activity, wt-c-Myc vector [4]: dose-dependent inhibition of luciferase
Kd [5]: ~10 µM
Kd by SPR, pre-formed heterodimers ([5]; c-Myc–Max(S) heterodimers pre-formed before addition of compound (Figure 4E)): somewhat higher Kd
Cell cycle arrest [6]: promoted a G0/G1 arrest
c-Myc–Max association by co-IP [7]: remain largely intact
EMSA screening, disruption of c-Myc–Max(S)/DNA binding [1]: potent activity

COC(=O)c1ccc(NC(=O)c2ccc([N+](=O)[O-])c(OC(C)C)c2)c(OCC(C)C)c1 [14ba, Methyl 3-isobutoxy-4-(3-isopropoxy-4-nitrobenzamido)benzoate]
Solubility [8]: poor solubilities
EMSA screening, disruption of c-Myc–Max(S)/DNA binding [1]: modest inhibitory activities

CCc1ccc(/C=C2\SC(=S)NC2=O)cc1 [10058-F4, reference compound]
IC50 [9]: ~100 µM
Cell cycle arrest [6]: promoted a G0/G1 arrest
c-Myc–Max association by co-IP [7]: abrogated c-Myc’s association with Max

O=[N+]([O-])c1ccc(Nc2ccccc2-c2ccccc2)c2nonc12 [compound 2, reference compound]
Neutral lipid accumulation [2]: increase in neutral lipid stores
Luciferase activity, NF-kB vector [3]: no inhibition of luciferase was observed
Luciferase activity, wt-c-Myc vector [4]: dose-dependent inhibition of luciferase
Half-life [10]: short half-life

CC(C)COc1cc(C(=O)O)ccc1NC(=O)c1ccc([N+](=O)[O-])c(OCC(C)C)n1 [compound 15, 3-Isobutoxy-4-(6-isobutoxy-5-nitropicolinamido)benzoic acid]
EMSA screening, disruption of c-Myc–Max(S)/DNA binding [1]: complete disruption

CC(C)COc1nc(C(=O)O)ccc1NC(=O)c1ccc([N+](=O)[O-])c(OCC(C)C)n1 [compound 16, 6-Isobutoxy-5-(6-isobutoxy-5-nitropicolinamido)picolinic acid]
EMSA screening, disruption of c-Myc–Max(S)/DNA binding [1]: complete disruption

CCOC(=O)C(=O)Nc1ccc(C(=O)Nc2ccc(C(=O)O)cc2OCC(C)C)cc1OCC(C)C [compound 21, 4-(4-(2-Ethoxy-2-oxoacetamido)-3-isobutoxybenzamido)-3-isobutoxybenzoic acid]
EMSA screening, disruption of c-Myc–Max(S)/DNA binding [1]: complete disruption

Methyl 3-benzyloxy-4-(3-isobutoxy-4-nitrobenzamido)benzoate [14ca]
EMSA screening, disruption of c-Myc–Max(S)/DNA binding [1]: modest inhibitory activities

B1: E-box SPR oligonucleotide (dsDNA)
DNA 1: TGAAGCAGACCACGTGGTCGTCTTCA
DNA 2: TGAAGACGACCACGTGGTCTGCTTCA
binding result [11]: binds
binding result [12]: binds
